For 23 compounds, inhibition, IC50 and pKa results are on record in ChEMBL document CHEMBL1121422, “2,4-Diamino-5-benzylpyrimidines and analogues as antibacterial agents. 3. C-Benzylation of aminopyridines with phenolic Mannich bases. Synthesis of 1- and 3-deaza analogues of trimethoprim” (J Med Chem, 1980).

Broadly, the inhibition is the drop in the measured response relative to a control, in per cent. The low end stands for little suppression, the high end for strong suppression.

Data set [1] has as its target T1, Dihydrofolate reductase (Rattus norvegicus) (UniProt Q920D2).
T1 sequence (whole entry): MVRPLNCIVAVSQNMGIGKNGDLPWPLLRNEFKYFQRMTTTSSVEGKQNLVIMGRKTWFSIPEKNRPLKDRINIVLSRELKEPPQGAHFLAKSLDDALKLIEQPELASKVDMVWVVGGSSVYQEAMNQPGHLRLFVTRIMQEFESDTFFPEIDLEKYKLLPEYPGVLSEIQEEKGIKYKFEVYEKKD
Kind of data set: Tested for inhibition of dihydrofolate reductase enzyme purified from rat liver at the highest concentration tested. The essentials: (§1)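 Enzyme partially purified from rat liver, assayed in phosphate buffer by the Baccanari method. Compound held 5 min with enzyme and buffer at 37 °C before NADPH, then FH2, started the reaction. Percent inhibition of reaction rate recorded at the highest concentration tested.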

The target of data set [2] is T2, Dihydrofolate reductase (Escherichia coli) (UniProt P0ABQ4).
T2 sequence (whole entry): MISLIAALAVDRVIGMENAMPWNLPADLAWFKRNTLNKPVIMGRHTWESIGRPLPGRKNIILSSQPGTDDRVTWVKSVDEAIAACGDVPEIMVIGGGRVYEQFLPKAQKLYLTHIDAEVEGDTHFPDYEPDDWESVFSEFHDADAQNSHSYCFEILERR
Kind of data set: Tested for inhibition of dihydrofolate reductase enzyme purified from Escherichia coli […]. A digest of the protocol:
(§2)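 Affinity-column-purified E. coli enzyme in phosphate buffer (Baccanari method). Compound preincubated 5 min with enzyme and buffer at 37 °C. NADPH added, then FH2 to start the reaction. Value is percent inhibition of reaction rate at the highest concentration tested.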

Data set [3] deals with T3, Dihydrofolate reductase (Rattus norvegicus, UniProt Q920D2).
T3 sequence (Q920D2 whole entry): T1 sequence (whole entry)
Kind of data set: Inhibition of dihydrofolate reductase from rat liver […]. To be noted: read-out: I50. A digest of the protocol: as §1

Data set [4] can be described thus: Dissociation constant (pKa). The data set is classed as physicochemical. To be noted: read-out: Dissociation constant.
The target in data set [5] is T1, Dihydrofolate reductase (Rattus norvegicus). Kind of data set: Tested for inhibition of dihydrofolate reductase enzyme purified from rat liver at a concentration of 1x 10 e6 M. A digest of the protocol: as §1
For data set [6], the target named is T2, Dihydrofolate reductase (Escherichia coli). Kind of data set: (§3) Tested for inhibition of dihydrofolate reductase enzyme purified from Escherichia coli at a concentration of 1x 10 e6M. The essentials:
as §2

The target is the same in data set [7]. Described as §3. The essentials: as §2
The source holds these as a separate data set.

`COc1cc(Cc2cnc(N)c(Br)c2N)cc(OC)c1O`: the figures for the inhibition in data set [1] and in data set [2] were 21% and 11%, respectively. Besides, in data set [3], the IC50 is ~42 mM. Besides, the pKa in data set [4] was 7.2.
Take `COc1cc(CNc2ccnc(N)c2F)cc(OC)c1O`: the pKa in data set [4] is 7.26.
As for `Nc1ccnc(N)c1Br`, in data set [4], the pKa was determined as 7.44.
`CCc1cc(Cc2ccc(N)nc2N)cc(CC)c1O`: in data set [1], the inhibition was found to be 26%. Moreover, the IC50 in data set [3] was ~40 mM. The pKa in data set [4] came to 6.59.
As to `Nc1cccc(N)n1`, the pKa in data set [4] amounted to 6.73.
Regarding `COc1cc(Cc2cnc(N)c(F)c2N)cc(OC)c1O`, the inhibition in data set [1] was found to be 32%. For the same compound, in data set [3], the IC50 is ~35 mM. Moreover, in data set [4], the pKa is 7.15.
Consider `COc1cc(Cc2cnc(N)cc2N)cc(OC)c1O`, for which the inhibition in data set [1] stood at 37%. Further, in data set [3], the IC50 was ~10 mM.
For the compound `Nc1ccnc(N)c1`, in data set [4], the pKa came to 9.25.
`COc1cc(CC2C=CC(N)=NC2=O)cc(OC)c1O` (centres undefined): the inhibition in data set [1] was 2.4%; in data set [2], 0%. Further, the IC50 in data set [3] is ~1 mM. In addition, in data set [4], the pKa is 1.31.
In data set [2], `COc1cc(Cc2c(N)ccnc2N)cc(OC)c1O` had an inhibition of 26%. Besides, the IC50 in data set [3] turned out to be 41 mM.
In data set [5], `COc1cc(Cc2cnc(N)cc2N)cc(OC)c1OC` had an inhibition of 7%. Moreover, in data set [4], the pKa was found to be 9.03.
As to `COc1cc(CNc2ccnc(N)c2Br)cc(OC)c1O`, in data set [4], the pKa was 7.33.
`COc1cc(CNc2cccc(N)n2)cc(OC)c1O`: the inhibition in data set [6] amounted to 29%; in data set [7], 25%; in data set [5], 0%. In data set [4], the pKa worked out at 6.51.
Turning to `Nc1ccncc1` [DALFAMPRIDINE], the pKa in data set [4] worked out at 9.25.
`COc1cc(Cc2cc(Cc3cc(OC)c(O)c(OC)c3)c(N)nc2N)cc(OC)c1O`: in data set [2], the inhibition is 29%. Moreover, the IC50 in data set [3] was determined as 24 mM. For the same compound, the pKa in data set [4] is 6.69.
Consider `CC(C)c1cc(Cc2cnc(N)c(Br)c2N)cc(C(C)C)c1O`, for which, in data set [1], the inhibition was determined as 0%. For the same compound, in data set [3], the IC50 was ~23.7 mM.
As for `COc1cc(Cc2ccc(N)nc2N)cc(OC)c1O`, the inhibition worked out at 34% in data set [1] and 0% in data set [2]. The IC50 in data set [3] was ~10 mM. Moreover, in data set [4], the pKa came to 6.6.
As for `CCOC(=O)Nc1ccnc(C(N)=O)c1`, in data set [4], the pKa stood at 3.32.
Compound `CC(C)c1cc(Cc2cnc(N)cc2N)cc(C(C)C)c1O` returned an inhibition in data set [1] of 36%. Also, the IC50 in data set [3] is ~27 mM.
On to `CCc1cc(Cc2cc(Cc3cc(CC)c(O)c(CC)c3)c(N)nc2N)cc(CC)c1O`, for which the inhibition in data set [1] came to 19%. Further, in data set [3], the IC50 is ~1 mM. In addition, in data set [4], the pKa amounted to 6.63.
Regarding `Nc1ncc(Br)c(N)c1Br`, the pKa in data set [4] came to 5.5.
For `COc1cc(CC2=CC(Cc3cc(OC)c(O)c(OC)c3)C(=O)N=C2N)cc(OC)c1O` (centres undefined), in data set [3], the IC50 is 14 mM. Moreover, the pKa in data set [4] stood at 1.51.
Consider `CCOC(=O)Nc1ccnc(NC(=O)OCC)c1`, for which, in data set [4], the pKa was found to be 5.04.
